ChEMBL document CHEMBL1123678, “Octahydropyrazino[2',3':3,4]pyrido[1,2-a]indoles. A new class of potent antihypertensive agents” (1987)

What was measured:
Rattus norvegicus [1] = test: Antihypertensive activity was determined in cannulated spontaneously hypertensive rats(SHR) and maximum decrease of mean arterial blood pressure (MABP) at 10 mg/kg oral dose; type: functional, Artery
In short: (§1)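 Cannulated SHR given compound by gastric gavage in 0.5% methylcellulose (5 mL/kg), doses 0.1–50 mg/kg, 4–8 animals per dose, after 1-h equilibration. MABP recorded for 4 h; maximal % decrease reported with time to peak effect. Significance by two-way analysis of variance.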

Rattus norvegicus [2] = test: Antihypertensive activity was determined in cannulated spontaneously hypertensive rats(SHR) and maximum decrease of mean arterial blood pressure (MABP) at 1 mg/kg oral dose; type: functional, Artery; in short: as §1
Rattus norvegicus [3] = test: Antihypertensive activity was determined in cannulated spontaneously hypertensive rats(SHR) and maximum decrease of mean arterial blood pressure (MABP) at 5 mg/kg oral dose; type: functional, Artery; in short: as §1
Rattus norvegicus [4] = test: Vasopressor responses to epinephrine as a measure of the alpha-1-adrenoceptor blocking activity at 1 mg/kg administered orally was reported to be reveresed; type: functional, organism-based; parameters: dose 1 mg/kg
Rattus norvegicus [5] = test: Antihypertensive activity was determined in cannulated spontaneously hypertensive rats(SHR) and marked bradycardia was reported at a dose of 10 mg/kg; type: functional, organism-based; parameters: dose 10 mg/kg
Rattus norvegicus [6] = test: Antihypertensive activity was determined in cannulated spontaneously hypertensive rats(SHR) and marked bradycardia was reported at a dose of 5 mg/kg; type: functional, organism-based; parameters: dose 5 mg/kg
Rattus norvegicus [7] = test: Vasopressor responses to epinephrine as a measure of the alpha-1-adrenoceptor blocking activity at 5 mg/kg administered orally was reported to be reveresed; type: functional, organism-based; parameters: dose 5 mg/kg
Rattus norvegicus [8] = test: Vasopressor responses to epinephrine as a measure of the alpha-1-adrenoceptor blocking activity at 10 mg/kg administered orally was reported to be reveresed; type: functional, organism-based; parameters: dose 10 mg/kg
Rattus norvegicus [9] = test: Antihypertensive activity was determined in cannulated spontaneously hypertensive rats(SHR) and maximum decrease of mean arterial blood pressure (MABP) at 50 mg/kg oral dose; type: functional, Artery; in short: as §1
Rattus norvegicus [10] = test: Antagonism of vasopressor responses to epinephrine as a measure of the alpha-1-adrenoceptor blocking activity at 50 mg/kg administered orally was reported to be reversed; type: functional, organism-based; parameters: dose 50 mg/kg

| SMILES | Decrease in MABP (Rattus norvegicus [1]) | Decrease in MABP (Rattus norvegicus [2]) | Decrease in MABP (Rattus norvegicus [3]) | Activity (Rattus norvegicus [4]) | HR (Rattus norvegicus [5]) | HR (Rattus norvegicus [6]) | Activity (Rattus norvegicus [7]) | Activity (Rattus norvegicus [8]) | Decrease in MABP (Rattus norvegicus [9]) | Activity (Rattus norvegicus [10]) |
| --- | --- | --- | --- | --- | --- | --- | --- | --- | --- | --- |
| CCN1CCN(CC)[C@H]2c3c(C)c4ccccc4n3CC[C@@H]21.Cl.Cl | 32% | 14% | 28% | Vasopressor response reveresed | Heart rate response was reported to be reduce by 10-25% after 4 hr at a dose of 25 mg/kg | Heart rate response was reported to be reduce by 10-25% after 4 hr at a dose of 25 mg/kg | Vasopressor response reveresed | Vasopressor response reveresed |  |  |
| CCN1CCN(CCOc2ccccc2)C2CCn3c(c(C)c4ccccc43)C21.Cl.Cl (stereo not given) |  |  |  |  |  |  |  |  | 22% | Antagonism reversed |
